# Assay results from ChEMBL document CHEMBL3232862, “Optimization of chemical functionalities of indole-2-carboxamides to improve allosteric parameters for the cannabinoid receptor 1 (CB1)” (J Med Chem, 2014).
# Activity calls are given as the source filed them. No cut-off for these calls is given here.
# Key:
# [1] = target: Cannabinoid receptor 1 (Homo sapiens) (UniProt P21554); assay: Allosteric modulation of cannabinoid CB1 receptor (unknown origin) expressed in HEK293 cells assessed as inhibition of CP55940-induced [35S]GTPgammaS binding after 60 mins by liquid scintillation counting; type: functional, cell-based
# Cannabinoid receptor 1 (Homo sapiens), sequence (P21554 whole entry): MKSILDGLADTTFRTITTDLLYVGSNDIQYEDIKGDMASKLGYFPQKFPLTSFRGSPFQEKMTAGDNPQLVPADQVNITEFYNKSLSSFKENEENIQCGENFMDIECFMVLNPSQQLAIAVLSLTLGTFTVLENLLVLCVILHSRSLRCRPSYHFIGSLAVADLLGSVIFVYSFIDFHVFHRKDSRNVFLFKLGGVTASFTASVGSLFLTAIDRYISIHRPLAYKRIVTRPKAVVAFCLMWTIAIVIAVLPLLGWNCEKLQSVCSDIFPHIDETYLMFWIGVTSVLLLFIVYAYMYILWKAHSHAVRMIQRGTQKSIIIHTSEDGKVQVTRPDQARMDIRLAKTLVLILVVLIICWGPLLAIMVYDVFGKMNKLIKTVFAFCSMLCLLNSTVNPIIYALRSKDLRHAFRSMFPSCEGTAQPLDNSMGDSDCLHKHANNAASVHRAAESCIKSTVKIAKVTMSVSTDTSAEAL
# Method in brief: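 Membranes from HEK293 cells transiently expressing CB1 (calcium phosphate transfection, harvested 24 h) were used at 7.5 μg per assay. They were incubated 60 min at 30 °C in Tris pH 7.4, MgCl2, EGTA and NaCl with 0.1 nM [35S]GTPγS, 10 μM GDP, 0.1% BSA and CP55,940 (100 pM–100 μM), with or without modulator. Nonspecific binding was taken with 10 μM GTPγS. Read-out was filtration and scintillation counting, duplicates, ≥3 experiments.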
# [2] = target: Cannabinoid receptor 1 (Homo sapiens) (UniProt P21554); assay: Positive allosteric modulation of cannabinoid CB1 receptor (unknown origin) expressed in HEK293 cells assessed as induction of ERK1/2 phosphorylation by Western blot analysis in absence of siRNA targeting beta-arrestin 1; type: cell-based
# Method in brief: (§1)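 HEK293 cells were lipofectamine-transfected with CB1, with or without β-arrestin 1 siRNA (2.6 μg) or a nonsilencing control. After 24 h they were serum-starved for 18 h, with optional PTX at 5 ng/mL for 16 h at 37 °C. Cells were exposed 5 min to modulator (0–10 μM) plus 0.2 μM CP55,940 and lysed. 12 μg protein was run on 10% SDS-PAGE and immunoblotted for phospho-p44/42 and total p44/42.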
# [3] = target: Cannabinoid receptor 1 (Homo sapiens) (UniProt P21554); assay: Displacement of [3H]CP55940 from cannabinoid CB1 receptor (unknown origin) expressed in HEK293 cells after 60 mins by liquid scintillation counting; type: cell-based
# Method in brief: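 Membranes from HEK293 cells transiently transfected with CB1 (calcium phosphate), harvested 24 h post-transfection. […] At least nine test concentrations, 100 pM–100 μM. Nonspecific binding defined with 1 μM unlabeled CP55,940. Bound ligand kept below 10%. Filtration on GF/C. Duplicates, ≥3 independent experiments. KB and α obtained by nonlinear regression using the allosteric ternary complex model.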
# [4] = target: Cannabinoid receptor 1 (Homo sapiens) (UniProt P21554); assay: Positive allosteric modulation of cannabinoid CB1 receptor (unknown origin) expressed in HEK293 cells assessed as induction of ERK1/2 phosphorylation by Western blot analysis in presence of siRNA targeting beta-arrestin 1; type: cell-based; method in brief: as §1
# [5] = target: Cannabinoid receptor 1 (Homo sapiens) (UniProt P21554); assay: Positive allosteric modulation of cannabinoid CB1 receptor (unknown origin) expressed in HEK293 cells assessed as effect on ERK1/2 phosphorylation at 5 uM by Western blot analysis in absence of siRNA targeting beta-arrestin 1; type: cell-based; method in brief: as §1
# [6] = target: Cannabinoid receptor 1 (Homo sapiens) (UniProt P21554); assay: Positive allosteric modulation of cannabinoid CB1 receptor (unknown origin) expressed in HEK293 cells assessed as induction of ERK1/2 phosphorylation at 0.05 to 10 uM in presence of CP55940 for 5 mins and pre-treated with PTX for 16 hrs by Western blot analysis; type: cell-based; method in brief: as §1
SMILES,inhibition [1],inhibition [2],Kb [3],inhibition [4],Activity [5],Activity [6]
CCCc1c(C(=O)NCCc2ccc(N(C)C)cc2)[nH]c2ccc(Cl)cc12,Dose-dependent effect,Dose-dependent effect,259 nM,inactive,Active,
CCc1c(C(=O)NCCc2ccc(N(C)C)cc2)[nH]c2cc(Cl)ccc12,,,3670 nM,,,
CCc1c(C(=O)NCCc2ccc(N(C)C)cc2)[nH]c2cc(F)ccc12,,,1580 nM,,,
CCCCCCc1c(C(=O)NCCc2ccc(N(C)C)cc2)[nH]c2ccc(Cl)cc12,Dose-dependent effect,Dose-dependent effect,89.1 nM,inactive,Active,Active
CCCc1c(C(=O)NCCc2ccc(N3CCCCC3)cc2)[nH]c2ccc(Cl)cc12,,,1750 nM,,,
CCCCc1c(C(=O)NCCc2ccc(N(C)C)cc2)[nH]c2ccc(Cl)cc12,,,209 nM,,,
